The target in series [1] is T1, Cannabinoid receptor 1 (Homo sapiens, UniProt P21554). The format is functional, cell-based, CHO.
A further series has as its target Cannabinoid receptor 2 (Homo sapiens, UniProt P34972). Nature of the series: Displacement of [3H]CP-55940 from human recombinant cannabinoid CB2 receptor expressed in CHO cells after 3 hrs by liquid scintillation counting. The series is classed as cell-based. On the technique in general: In a radioligand displacement assay an active substance lowers the binding of a labelled ligand.

In series [2] the target is T1, Cannabinoid receptor 1. Nature of the series: biochemical. The series is classed as cell-based, CHO.
Series [3] deals with Rattus norvegicus. Kind of series: Antiobesity activity in diet-induced obese Sprague-Dawley rat assessed as reduction in food intake at 10 mg/kg, po after 3 hrs. Details: scale not given: the % may be the effect or the level left. The format is functional. An outline of the steps:
(§1)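 Male DIO Sprague-Dawley rats (HFD from weaning), randomized n = 14/group, individually caged. Single oral dose 10 mg/kg in 0.5% carboxymethyl cellulose (2 mL/kg) 1 h before dark onset. Preweighed pelleted food reweighed at 3 h and overnight (18 h) postdose for cumulative intake vs vehicle.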

Series [4] has as its target T1, Cannabinoid receptor 1. Nature of the series: Inverse agonist activity at human cannabinoid CB1 receptor expressed in CHO cells assessed as inhibition of forskolin-stimulated cAMP accumulation after 60 mins. The series is classed as functional, cell-based. In general terms: cAMP levels reflect the balance of adenylyl cyclase and phosphodiesterase activity.
Series [5] concerns Rattus norvegicus. Nature of the series: Antiobesity activity in diet-induced obese Sprague-Dawley rat assessed as reduction in final body weight gain at 10 mg/kg, po SID after 12 days. The series is classed as functional, organism-based. Also noted: dose 10 mg/kg. An outline of the steps: (§2)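 Male DIO rats (HFD from weaning, 60% kcal fat; used at 12-16 weeks, conditioned to water gavage 5 days), individually caged, n = 11-12/group. Oral gavage 10 mg/kg daily for 12 days, 1 h before dark cycle, in 0.5% carboxymethyl cellulose/water (2 mL/kg) vs vehicle. Food intake and body weight recorded daily; Student's t-test.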

Series [6] in a line: Plasma half life in Sprague-Dawley rat at 10 mg/kg, po. The format is ADME, organism-based. Also noted: dose 10 mg/kg, route oral. An outline of the steps: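 Male Sprague–Dawley rats fasted overnight, single oral dose 10 mg/kg. Blood collected at various time points into lithium heparin, plasma stored at -20 °C, extracted by protein precipitation and quantified by LC/MS/MS; n = 5 rats/group.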

Series [7] concerns Rattus norvegicus. Nature of the series: Antiobesity activity in diet-induced obese Sprague-Dawley rat assessed as body weight progression at 10 mg/kg, po SID up to 12 days. The series is classed as functional, organism-based. Also noted: dose 10 mg/kg. An outline of the steps: as §2
In series [8] the test system is Rattus norvegicus. Kind of series: Antiobesity activity in diet-induced obese Sprague-Dawley rat assessed as reduction in food intake at 10 mg/kg, po after 18 hrs. Also noted: scale not given: the % may be the effect or the level left. The series is classed as functional. An outline of the steps: as §1

Activity calls are given as the source filed them. The calls are words filed in the database; no cut-off is given here.

T1 sequence (P21554 whole entry): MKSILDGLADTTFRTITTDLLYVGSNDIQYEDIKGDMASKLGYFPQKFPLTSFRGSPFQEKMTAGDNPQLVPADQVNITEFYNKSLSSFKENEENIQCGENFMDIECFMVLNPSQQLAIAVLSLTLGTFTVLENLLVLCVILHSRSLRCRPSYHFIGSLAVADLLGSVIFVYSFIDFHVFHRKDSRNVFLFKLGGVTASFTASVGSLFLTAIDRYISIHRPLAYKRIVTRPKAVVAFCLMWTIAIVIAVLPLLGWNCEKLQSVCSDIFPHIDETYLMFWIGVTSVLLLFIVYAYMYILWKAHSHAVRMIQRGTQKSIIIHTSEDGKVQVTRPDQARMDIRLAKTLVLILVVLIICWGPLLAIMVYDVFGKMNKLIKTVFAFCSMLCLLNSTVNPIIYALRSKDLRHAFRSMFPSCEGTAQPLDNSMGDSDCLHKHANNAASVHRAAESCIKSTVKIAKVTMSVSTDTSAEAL
Chain of Cannabinoid receptor 2 (P34972 whole entry): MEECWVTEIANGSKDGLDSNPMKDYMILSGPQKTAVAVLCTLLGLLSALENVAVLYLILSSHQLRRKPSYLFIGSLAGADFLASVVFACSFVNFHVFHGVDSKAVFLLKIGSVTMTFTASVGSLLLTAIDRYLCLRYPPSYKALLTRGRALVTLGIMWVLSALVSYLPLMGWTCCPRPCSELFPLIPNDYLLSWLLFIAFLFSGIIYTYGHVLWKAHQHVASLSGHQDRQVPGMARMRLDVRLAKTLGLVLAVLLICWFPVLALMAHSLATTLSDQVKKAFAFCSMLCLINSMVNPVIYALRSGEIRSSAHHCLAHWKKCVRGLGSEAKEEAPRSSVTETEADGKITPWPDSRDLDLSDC

One may read the IC50 as the concentration needed to halve the response being measured. For orientation: Ki means a dissociation constant, usually derived from enzyme kinetics or from competition with a known ligand. In turn, `O=C(NC1CCCCC1)N1CCN(C(c2ccc(C(F)(F)F)cc2)c2ccc(Cl)cc2Cl)CC1` (centres undefined) yielded an IC50 on Cannabinoid receptor 1 [1] of 57 nM. The Ki at Cannabinoid receptor 2 was determined as 274 nM; at Cannabinoid receptor 1 [2], 1.2 nM.

On Cannabinoid receptor 1 [1], `O=C(NN1CCCCC1)N1CCN(C(c2ccccc2)c2ccc(Cl)cc2Cl)CC1` (centres undefined) yielded an IC50 of 4.7 nM. In addition, the results for the Ki at Cannabinoid receptor 2 and on Cannabinoid receptor 1 [2] were 1040 nM and 1.2 nM, respectively.

As to `O=C(NC1CCCCC1)N1CCN(C(c2cccc(Cl)c2)c2ccc(Cl)cc2Cl)CC1` (centres undefined), the IC50 against Cannabinoid receptor 1 [1] was determined as 161 nM. The results for the Ki at Cannabinoid receptor 2 and at Cannabinoid receptor 1 [2] were 407 nM and 2.3 nM, respectively.

`O=C(NC1CCCCC1)N1CCN(C(c2ccccc2)c2ccc(Cl)cc2F)CC1` (centres undefined): 124 nM corresponded to half-maximal inhibition on Cannabinoid receptor 1 [1] (IC50). In addition, the results for the Ki at Cannabinoid receptor 2 and on Cannabinoid receptor 1 [2] were 526 nM and 3.1 nM, respectively.

Take `S=C(NC1CCCCC1)N1CCN(C(c2ccccc2)c2ccccc2)CC1`: the values for the Ki on Cannabinoid receptor 2 and at Cannabinoid receptor 1 [2] were 1870 nM and 106 nM, respectively.

On Cannabinoid receptor 1 [1], `O=C(NC1CCCCC1)N1CCN(C(c2ccccc2)c2ccc(Cl)cc2Cl)CC1` (centres undefined) yielded an IC50 of 9.2 nM. For the same compound, the figures for the Ki on Cannabinoid receptor 2 and at Cannabinoid receptor 1 [2] were 432 nM and 1.6 nM, respectively.

Turning to `S=C(NC1CCCCC1)N1CCN(C(c2ccccc2)c2ccc(Cl)cc2Cl)CC1` (centres undefined), 18 nM corresponded to half-maximal inhibition on Cannabinoid receptor 1 [1] (IC50). Also, the Ki at Cannabinoid receptor 2 came to 673 nM; on Cannabinoid receptor 1 [2], 0.2 nM.

Take `O=C(NC1CCCCC1)N1CCN(C(c2ccc(Oc3ccccc3)cc2)c2ccc(Cl)cc2Cl)CC1` (centres undefined): the IC50 against Cannabinoid receptor 1 [1] was 34 nM. Besides, the results for the Ki at Cannabinoid receptor 2 and on Cannabinoid receptor 1 [2] were 52 nM and 1.1 nM, respectively.

With `Cc1ccc(C(c2ccc(Cl)cc2Cl)N2CCN(C(=O)NN3CCCCC3)CC2)cc1` (centres undefined), the IC50 against Cannabinoid receptor 1 [1] is 15 nM. Moreover, the figures for the Ki at Cannabinoid receptor 2 and on Cannabinoid receptor 1 [2] were 317 nM and 3 nM, respectively.

As for `O=C(C1CCCCC1)N1CCN(C(c2ccccc2)c2ccccc2)CC1`, the Ki at Cannabinoid receptor 2 amounted to 3050 nM; at Cannabinoid receptor 1 [2], 164 nM.

`O=C(NC1CCCCC1)N1CCN(C(c2ccccc2)c2ccc(Cl)c(Cl)c2)CC1` (centres undefined) showed an IC50 against Cannabinoid receptor 1 [1] of 462 nM. For the same compound, the results for the Ki at Cannabinoid receptor 2 and on Cannabinoid receptor 1 [2] were 356 nM and 60 nM, respectively.

`O=C(N1CCN(C(c2ccccc2)c2ccc(Cl)cc2Cl)CC1)C12CC3CC(CC(C3)C1)C2` (centres undefined) returned an IC50 at Cannabinoid receptor 1 [1] of 288 nM. Besides, the Ki came to 25 nM on Cannabinoid receptor 2 and 5.9 nM on Cannabinoid receptor 1 [2].

Turning to `O=C(N1CCOCC1)N1CCN(C(c2ccccc2)c2ccc(Cl)cc2Cl)CC1` (centres undefined), the IC50 on Cannabinoid receptor 1 [1] was more than 10000 nM. Moreover, the Ki is 618 nM at Cannabinoid receptor 2 and 111 nM on Cannabinoid receptor 1 [2].

Take `O=C(C1CCCCC1)N1CCN(C(c2ccccc2)c2ccc(Cl)cc2Cl)CC1` (centres undefined): the IC50 on Cannabinoid receptor 1 [1] is 9.3 nM. Also, the Ki on Cannabinoid receptor 2 is 2930 nM; on Cannabinoid receptor 1 [2] it was 5.8 nM.

`CCCCNC(=O)N1CCN(C(c2ccccc2)c2ccccc2)CC1`: the Ki at Cannabinoid receptor 2 is 2830 nM; at Cannabinoid receptor 1 [2], 239 nM.

One may read the EC50 as the concentration needed to bring the measured effect to its halfway point. What is called half-life is the time in which the quantity being followed falls by half. For the compound `Cc1ccc(C(c2ccc(Cl)cc2Cl)N2CCN(C(=O)NC3CCCCC3)CC2)cc1` (centres undefined), the Activity in the series with Rattus norvegicus [3] came out at 39%; with Rattus norvegicus [8], 22%. Also, the EC50 at Cannabinoid receptor 1 [4] was determined as 0.87 nM. Further, the outcome in the series with Rattus norvegicus [5] and in the series on Rattus norvegicus [7] was Active. This compound came in with an IC50 against Cannabinoid receptor 1 [1] of 2.7 nM. In [6], the half-life was 144 min. The Ki on Cannabinoid receptor 2 worked out at 329 nM; at Cannabinoid receptor 1 [2], 0.15 nM.

`O=C(C1CCC1)N1CCN(C(c2ccccc2)c2ccc(Cl)cc2Cl)CC1` (centres undefined) displayed an IC50 against Cannabinoid receptor 1 [1] of more than 10000 nM. For the same compound, the figures for the Ki on Cannabinoid receptor 2 and at Cannabinoid receptor 1 [2] were 2120 nM and 291 nM, respectively.

For `O=C(NC1CCCCC1)N1CCN(C(c2ccccc2)c2cc(Cl)ccc2Cl)CC1` (centres undefined), half-maximal inhibition on Cannabinoid receptor 1 [1] (IC50) was put at 43 nM. The values for the Ki at Cannabinoid receptor 2 and on Cannabinoid receptor 1 [2] were 899 nM and 5.9 nM, respectively.

For `O=C(NC1CCCCC1)N1CCN(C(c2ccccc2)c2ccccc2)CC1`, the Ki turned out to be 2410 nM on Cannabinoid receptor 2 and 52 nM at Cannabinoid receptor 1 [2].

The compound `O=C(N1CCCCC1)N1CCN(C(c2ccccc2)c2ccc(Cl)cc2Cl)CC1` (centres undefined) registered an IC50 against Cannabinoid receptor 1 [1] of more than 10000 nM. Besides, the Ki on Cannabinoid receptor 2 was found to be 987 nM; on Cannabinoid receptor 1 [2], 56 nM.

`O=C(NC1CCCCC1)N1CCN(C(c2ccccc2)c2c(Cl)cccc2Cl)CC1` (centres undefined) had an IC50 at Cannabinoid receptor 1 [1] of 55 nM. Besides, the Ki on Cannabinoid receptor 2 was 831 nM; at Cannabinoid receptor 1 [2], 2.2 nM.

As for `O=C(NC1CCCCC1)N1CCN(C(c2ccc(Cl)cc2)c2ccc(Cl)cc2Cl)CC1` (centres undefined), inhibition on Cannabinoid receptor 1 [1] was half-maximal at 19 nM (IC50). The results for the Ki on Cannabinoid receptor 2 and on Cannabinoid receptor 1 [2] were 26 nM and 0.23 nM, respectively.

`O=C(C1CCCC1)N1CCN(C(c2ccccc2)c2ccc(Cl)cc2Cl)CC1` (centres undefined) came in with an IC50 against Cannabinoid receptor 1 [1] of 403 nM. Moreover, the results for the Ki at Cannabinoid receptor 2 and on Cannabinoid receptor 1 [2] were 4880 nM and 732 nM, respectively.

`O=C(NC1CCCCC1)N1CCN(C(c2ccccc2)c2ccc(Br)cc2F)CC1` (centres undefined) came in with an IC50 against Cannabinoid receptor 1 [1] of 87 nM. The Ki was found to be 322 nM at Cannabinoid receptor 2 and 1.8 nM at Cannabinoid receptor 1 [2].

For the compound `COc1ccc(C(c2ccc(Cl)cc2Cl)N2CCN(C(=O)NC3CCCCC3)CC2)cc1` (centres undefined), the IC50 on Cannabinoid receptor 1 [1] was 82 nM. In addition, the values for the Ki on Cannabinoid receptor 2 and on Cannabinoid receptor 1 [2] were 290 nM and 2.6 nM, respectively.

With `CCCCNC(=O)N1CCN(C(c2ccccc2)c2ccc(Cl)cc2Cl)CC1` (centres undefined), the Ki on Cannabinoid receptor 2 is 918 nM.

On Cannabinoid receptor 1 [1], `O=C(NC1CCCCC1)N1CCN(C(c2ccc(F)cc2)c2ccc(Cl)cc2Cl)CC1` (centres undefined) came in with an IC50 of 8.1 nM. Moreover, the results for the Ki at Cannabinoid receptor 2 and at Cannabinoid receptor 1 [2] were 159 nM and 2.5 nM, respectively.

With `O=C(NC1CCCCC1)N1CCN(C(c2ccccc2)c2ccc(F)cc2Cl)CC1` (centres undefined), the IC50 against Cannabinoid receptor 1 [1] was determined as 68 nM. The Ki at Cannabinoid receptor 2 was 1300 nM; at Cannabinoid receptor 1 [2], 8.1 nM.

The values are drawn from ChEMBL document CHEMBL1154878, “Discovery of benzhydrylpiperazine derivatives as CB1 receptor inverse agonists via privileged structure-based approach” (Eur J Med Chem, 2010).
